Assay results from ChEMBL document CHEMBL1131611, “N-(Iodopropenyl)-octahydrobenzo[f]- and -[g]quinolines: synthesis and adrenergic and dopaminergic activity studies” (J Med Chem, 1998).

What was measured:
Type in all cases: cell membranes, Membrane
D(2) dopamine receptor [1] = target: T1, D(2) dopamine receptor (Rattus norvegicus, UniProt P61169); assay: Displacement of [3H]spiroperidol from Dopamine receptor D2 of rat striatal membranes
How it was run: (§1)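 Competition radioligand binding in rat striatal membranes: D2 sites labelled with [3H]spiroperidol and D1 sites with [3H]SCH-23390. Inhibition of specific binding was measured. Three experiments, each in duplicate. Compounds were tested up to 5 μM, and those without binding at that level were scored not active.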

[2] = target: T2, Adrenergic receptor alpha-2 (Rattus norvegicus, UniProt P22086+P19328+P22909); assay: Displacement of [3H]rauwolscine from Alpha-2 adrenergic receptor of rat cortical membranes
T2 sequence (P22086 whole entry): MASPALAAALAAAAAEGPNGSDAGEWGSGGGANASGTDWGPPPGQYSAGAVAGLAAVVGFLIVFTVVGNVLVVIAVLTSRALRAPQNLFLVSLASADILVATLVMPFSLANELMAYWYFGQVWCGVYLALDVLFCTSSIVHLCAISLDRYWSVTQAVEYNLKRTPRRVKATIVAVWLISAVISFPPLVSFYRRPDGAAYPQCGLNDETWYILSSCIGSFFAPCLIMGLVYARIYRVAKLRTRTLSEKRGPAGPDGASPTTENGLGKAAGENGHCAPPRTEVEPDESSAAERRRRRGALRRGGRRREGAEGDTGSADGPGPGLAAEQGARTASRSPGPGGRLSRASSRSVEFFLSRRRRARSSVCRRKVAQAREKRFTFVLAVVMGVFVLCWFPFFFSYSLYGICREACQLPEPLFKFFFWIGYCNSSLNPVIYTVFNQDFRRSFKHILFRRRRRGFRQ
T2 sequence (P19328 whole entry): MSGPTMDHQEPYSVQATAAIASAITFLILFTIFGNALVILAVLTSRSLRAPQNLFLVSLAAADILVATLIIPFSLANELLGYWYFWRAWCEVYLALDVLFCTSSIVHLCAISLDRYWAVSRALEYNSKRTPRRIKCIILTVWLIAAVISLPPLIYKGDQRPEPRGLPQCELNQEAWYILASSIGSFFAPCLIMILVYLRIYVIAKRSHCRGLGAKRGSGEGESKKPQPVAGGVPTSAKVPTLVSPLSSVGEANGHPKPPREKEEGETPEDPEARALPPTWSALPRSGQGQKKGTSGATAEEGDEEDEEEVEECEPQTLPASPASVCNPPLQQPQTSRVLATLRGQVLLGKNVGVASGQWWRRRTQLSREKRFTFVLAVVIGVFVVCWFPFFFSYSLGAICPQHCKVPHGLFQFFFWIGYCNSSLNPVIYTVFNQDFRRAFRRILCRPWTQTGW
T2 sequence (P22909 whole entry): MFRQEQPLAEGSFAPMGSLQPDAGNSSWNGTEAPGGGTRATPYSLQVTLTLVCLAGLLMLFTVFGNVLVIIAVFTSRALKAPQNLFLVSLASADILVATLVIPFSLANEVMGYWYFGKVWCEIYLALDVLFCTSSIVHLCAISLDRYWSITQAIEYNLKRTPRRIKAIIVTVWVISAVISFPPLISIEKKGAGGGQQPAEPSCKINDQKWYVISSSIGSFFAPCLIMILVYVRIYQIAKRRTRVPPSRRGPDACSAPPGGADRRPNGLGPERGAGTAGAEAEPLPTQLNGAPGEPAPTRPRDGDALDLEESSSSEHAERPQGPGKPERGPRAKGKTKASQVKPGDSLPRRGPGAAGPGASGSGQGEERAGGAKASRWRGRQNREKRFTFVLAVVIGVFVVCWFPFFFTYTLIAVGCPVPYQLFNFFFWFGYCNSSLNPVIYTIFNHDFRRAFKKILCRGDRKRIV

D(1A) dopamine receptor [3] = target: T3, D(1A) dopamine receptor (Rattus norvegicus, UniProt P18901); assay: Inhibition of specific binding of [3H]-SCH- 23390 to Dopamine receptor D1 in rat striatal membranes; NA= Not active up to a concentration of 5 uM; how it was run: as §1
D(2) dopamine receptor [4] = target: T1, D(2) dopamine receptor; assay: Inhibition of specific binding of [3H]spiroperidol to Dopamine receptor D2 in rat striatal membranes; how it was run: as §1
D(1A) dopamine receptor [5] = target: T3, D(1A) dopamine receptor; assay: Displacement of [3H]-SCH- 23390 from Dopamine receptor D1 of rat striatal membranes; how it was run: as §1
[6] = target: T4, Adrenergic receptor alpha-1 (Rattus norvegicus, UniProt P15823+P23944+P43140); assay: Displacement of [3H]prazosin from Alpha-1 adrenergic receptor of rat cortical membranes
T4 sequence (P15823 whole entry): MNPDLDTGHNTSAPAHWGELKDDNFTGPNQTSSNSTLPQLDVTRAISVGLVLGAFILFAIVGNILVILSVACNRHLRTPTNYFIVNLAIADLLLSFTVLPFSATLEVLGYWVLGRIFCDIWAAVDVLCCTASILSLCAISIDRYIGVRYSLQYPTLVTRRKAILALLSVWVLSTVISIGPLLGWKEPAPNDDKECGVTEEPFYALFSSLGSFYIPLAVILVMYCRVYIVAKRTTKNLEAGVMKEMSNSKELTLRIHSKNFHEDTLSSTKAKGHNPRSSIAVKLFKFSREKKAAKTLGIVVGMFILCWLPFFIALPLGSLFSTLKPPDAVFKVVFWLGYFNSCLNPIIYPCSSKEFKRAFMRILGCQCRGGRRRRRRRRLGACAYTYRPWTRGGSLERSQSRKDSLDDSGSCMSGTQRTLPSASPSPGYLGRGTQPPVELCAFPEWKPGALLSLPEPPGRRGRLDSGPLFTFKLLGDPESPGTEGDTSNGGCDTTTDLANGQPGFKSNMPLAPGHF
T4 sequence (P23944 whole entry): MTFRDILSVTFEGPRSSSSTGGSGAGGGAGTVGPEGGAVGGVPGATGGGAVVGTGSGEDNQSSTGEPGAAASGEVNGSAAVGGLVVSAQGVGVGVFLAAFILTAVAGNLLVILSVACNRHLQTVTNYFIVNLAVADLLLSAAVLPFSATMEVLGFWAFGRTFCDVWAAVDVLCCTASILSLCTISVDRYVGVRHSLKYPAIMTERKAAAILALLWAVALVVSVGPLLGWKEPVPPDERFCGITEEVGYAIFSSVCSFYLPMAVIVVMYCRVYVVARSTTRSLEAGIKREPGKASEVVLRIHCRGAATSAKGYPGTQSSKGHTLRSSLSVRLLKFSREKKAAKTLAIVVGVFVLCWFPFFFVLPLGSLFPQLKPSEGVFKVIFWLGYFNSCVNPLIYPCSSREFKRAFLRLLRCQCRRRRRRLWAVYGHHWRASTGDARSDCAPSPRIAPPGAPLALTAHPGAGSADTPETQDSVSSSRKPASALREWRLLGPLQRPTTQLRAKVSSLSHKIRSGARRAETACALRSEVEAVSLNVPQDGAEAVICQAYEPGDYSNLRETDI
T4 sequence (P43140 whole entry): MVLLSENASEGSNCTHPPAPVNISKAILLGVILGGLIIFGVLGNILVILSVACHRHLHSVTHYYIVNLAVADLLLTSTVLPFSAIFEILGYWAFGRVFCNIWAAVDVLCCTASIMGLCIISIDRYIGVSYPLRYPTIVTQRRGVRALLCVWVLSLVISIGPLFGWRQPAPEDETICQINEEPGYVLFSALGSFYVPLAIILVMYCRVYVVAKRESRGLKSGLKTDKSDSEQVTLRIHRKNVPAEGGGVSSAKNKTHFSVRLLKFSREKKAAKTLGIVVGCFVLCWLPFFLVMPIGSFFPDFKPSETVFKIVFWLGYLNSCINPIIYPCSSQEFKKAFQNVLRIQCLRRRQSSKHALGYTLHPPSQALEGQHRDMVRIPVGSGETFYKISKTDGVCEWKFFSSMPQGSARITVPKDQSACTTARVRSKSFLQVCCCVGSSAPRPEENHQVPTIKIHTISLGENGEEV

[7] = target: T2, Adrenergic receptor alpha-2; assay: Inhibition of specific binding of [3H]rauwolscine to Alpha-2 adrenergic receptor in rat cortical membranes
D(1A) dopamine receptor [8] = target: T3, D(1A) dopamine receptor; assay: Inhibition of specific binding of [3H]-SCH- 23390 to Dopamine receptor D1 in rat striatal membranes; Not active up to a concentration of 5 uM; how it was run: as §1

T1 sequence (P61169 whole entry): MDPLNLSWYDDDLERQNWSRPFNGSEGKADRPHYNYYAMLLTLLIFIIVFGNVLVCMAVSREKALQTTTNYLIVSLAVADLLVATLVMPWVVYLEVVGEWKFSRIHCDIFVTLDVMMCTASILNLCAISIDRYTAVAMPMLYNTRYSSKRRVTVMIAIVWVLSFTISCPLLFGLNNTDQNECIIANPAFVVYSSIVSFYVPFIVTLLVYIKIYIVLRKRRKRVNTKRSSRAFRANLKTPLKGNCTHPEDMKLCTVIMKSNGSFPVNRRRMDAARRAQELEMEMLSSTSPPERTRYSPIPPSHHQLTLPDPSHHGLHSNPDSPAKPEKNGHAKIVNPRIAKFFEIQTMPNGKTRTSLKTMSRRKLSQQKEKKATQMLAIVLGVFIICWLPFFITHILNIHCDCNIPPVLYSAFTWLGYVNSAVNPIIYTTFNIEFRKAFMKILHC
T3 sequence (P18901 whole entry): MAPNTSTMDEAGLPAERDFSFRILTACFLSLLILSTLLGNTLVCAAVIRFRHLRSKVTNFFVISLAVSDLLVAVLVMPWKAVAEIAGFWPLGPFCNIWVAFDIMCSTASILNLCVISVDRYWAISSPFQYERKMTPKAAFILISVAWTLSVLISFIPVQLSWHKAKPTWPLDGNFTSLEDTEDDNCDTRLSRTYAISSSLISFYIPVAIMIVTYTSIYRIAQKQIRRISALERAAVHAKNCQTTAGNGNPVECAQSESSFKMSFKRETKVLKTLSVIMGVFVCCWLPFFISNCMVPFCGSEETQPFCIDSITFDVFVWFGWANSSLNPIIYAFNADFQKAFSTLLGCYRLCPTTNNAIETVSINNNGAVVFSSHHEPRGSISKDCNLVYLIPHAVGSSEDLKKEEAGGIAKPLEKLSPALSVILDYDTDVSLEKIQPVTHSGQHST

Compound	IC50 (D(2) dopamine receptor [1])	IC50 [2] [nM]	IC50 (D(1A) dopamine receptor [3])	IC50 (D(2) dopamine receptor [4]) [nM]	IC50 (D(1A) dopamine receptor [5]) [nM]	IC50 [6] [nM]	IC50 [7] [nM]	IC50 (D(1A) dopamine receptor [8])
C#CCN1CCC[C@@H]2c3ccccc3CC[C@H]21	Not Active	160	Not Active	–	–	–	–	–
Oc1cccc2c1CC1CCCN(C/C=C/I)C1C2 (stereo not given)	–	0.5	–	490	120	54	–	–
C#CCN1CCCC2Cc3c(cccc3OC)CC21 (stereo not given)	Not Active	197	Not Active	–	–	1850	–	–
COc1cccc2c1CC1CCCNC1C2 (stereo not given)	Not Active	67.5	Not Active	–	–	2200	–	–
Oc1cccc2c1CC[C@@H]1[C@@H]2CCCN1C/C=C/I	Not Active	–	–	–	1130	225	47	–
c1ccc2c(c1)CC1CCCNC1C2 (stereo not given)	Not Active	–	–	–	–	–	130	Not Active
C#CCN1CCCC2Cc3ccccc3CC21 (stereo not given)	Not Active	142	–	–	–	1300	–	Not Active
C#CCN1CCCC2Cc3c(O)cccc3CC21 (stereo not given)	–	251	–	5110	700	209	–	–
I/C=C/CN1CCCC2Cc3ccccc3CC21 (stereo not given)	Not Active	33	–	–	220	274	–	–
c1ccc2c(c1)CC[C@H]1NCCC[C@H]21	Not Active	154	Not Active	–	–	–	–	–
COc1cccc2c1CC[C@H]1NCCC[C@H]21	Not Active	–	Not Active	–	–	–	55	–
C#CCN1CCC[C@@H]2c3cccc(O)c3CC[C@H]21	Not Active	–	–	–	–	–	49	Not Active
NC1CCc2cc(O)c(O)cc2C1 (stereo not given)	–	–	–	700	–	–	–	–
I/C=C/CN1CCC[C@@H]2c3ccccc3CC[C@H]21	Not Active	–	–	–	1900	253	128	–
COc1cccc2c1CC1CCCN(C/C=C/I)C1C2 (stereo not given)	Not Active	226	–	–	80	43	–	–
C#CCN1CCC[C@@H]2c3cccc(OC)c3CC[C@H]21	Not Active	–	Not Active	–	–	497	196	–
COc1cccc2c1CC[C@@H]1[C@@H]2CCCN1C/C=C/I	Not Active	–	–	–	270	508	18	–
